Sampled rows, rich in hits. Any-hit rate of the full collection: about 4.4%.
HSF1 inh = HSF1 inhibition. NIH3T3-HGL HSE-luciferase, MG132-induced, luminescence 8 h; stronger effect = lower value. activity change, negative = inhibition, % at 7.5 µM (by protocol). 300,000 compounds, 0.77% hits;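 active means more than half of replicate wells show activity change below -50%, luminescence cut by over half; inconclusive means some wells, but at most half, below -50%; inactive means no replicate well below -50%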;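 further: luciferase reports HSF-1 transcriptional activity via heat shock element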
T cruzi repl = T. cruzi replication inhibition. T. cruzi beta-gal in NIH3T3, luminescence, 90 h. inhibition, % (test concentration not listed). 300,000 compounds, 1.4% hits. AID 1885;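 active means mean inhibition across valid replicates above about 55%, limit read from the data; inconclusive means mean below that limit but half or more replicates reach it; inactive means mean below it, under half of replicates reach it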;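 further: signal also drops with host cell toxicity which is not excluded here; higher percent means less beta-gal luminescence so fewer parasites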
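System: Mouse NIH/3T3 fibroblasts infected with β-gal-expressing T. cruzi Tulahuen C4 | Quantity: NIH/3T3 cells, 5,000 per well | Reagent: 5000 reporter trypomastigotes per well | Dosing: Compound pinned at 50 nL/well, DMSO | Schedule: 3 h host attachment, then at least 90 h co-culture | Detection: GalScreen luminescence, 60 min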
Calb FLC = affects C. albicans growth with fluconazole; AID 1979; 300,000 compounds, 0.57% hits; growth inhibition, % (no concentration beside the values); C. albicans CaCi-2 + fluconazole, Alamar Blue growth, 48 h;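 active means growth inhibition above about 58% in most replicates, limit read from the data, passing the limit was not always enough; inconclusive means exactly half the replicates above a set limit; inactive means most replicates below a set limit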;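 further: all wells also contain fluconazole at 8 µg/ml as a sub-toxic cotreatment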
HSF-1 act = increases HSF-1 driven luciferase reporter signal; NIH3T3-HGL HSF-1 luciferase reporter, MG132, 8 h; 100% = twice DMSO control signal; AID 504408; activation, % at 9 µM; 300,000 compounds, 1.7% hits;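 active means mean replicate activation of at least 50% with a set share of replicates each reaching 50%; inconclusive means only one of those two conditions met; inactive means mean below 50% and too few replicates reaching it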
HIF act = HIF pathway transcriptional activation; U2OS HRE-luciferase reporter, luminescence; normalized: DMSO 0%, desferrioxamine 100%; activation, % at 7.5 µM (by protocol); 300,000 compounds, 0.32% hits; AID 1910;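 active means mean activation of at least 10% of the iron chelator positive control signal, with at least half of replicates also reaching 10%; inconclusive means mean and replicate majority disagree about reaching 10%; inactive means mean and most replicates under 10%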
Each line names hits and unclear results; the compound was inactive in the other large screens.

CN1C(=O)/C(=C/C=C2\SCCN2C)N(C)C1=S	none
Cc1ccc(C)c(S(=O)(=O)N2CCCC2CNC(=O)C(=O)NCc2ccccc2C)c1 (stereo not drawn)	none
COc1cc(/C=N/NC(=O)c2ccc(Cl)cc2)ccc1OCC(=O)N1CC(C)OC(C)C1 (stereo not drawn)	HSF-1 act 56
Cc1ccc2c(c1)N=C(c1ccccc1)CC(C(Cl)Cl)=N2	HSF-1 act 61
CCOc1ccc(N2C(=O)C(Cl)=C(Nc3ccccc3O)C2=O)cc1	HSF-1 act 67
COc1ccc(NC(=O)COc2ccccc2Cc2ccccc2)cc1S(N)(=O)=O	HSF-1 act 81
c1ccc2oc(-c3csc(NCC4CCCO4)n3)cc2c1 (stereo not drawn)	HSF-1 act 52
COc1cc(CN2CCCC(CCC(=O)NCc3ccc(C)o3)C2)cc2c1OCO2 (stereo not drawn)	T cruzi repl 69
CC(C)(C)c1nnc(NC(=O)CCS(=O)(=O)Cc2ccccc2)s1	none
COc1ccc(O)c(C(=O)c2cnn(C(=O)c3cccc(S(=O)(=O)N4CCOCC4)c3)c2)c1	none
O=C(O)COc1ccccc1/C=N/NC(=O)c1cc(-c2ccc(Cl)cc2)nc2ccccc12	none
O=c1cc(Cl)[nH]c(=O)n1Cc1ccccc1	none
Cc1c(C(c2ccccc2Br)c2c(C)n(C)n(-c3ccccc3)c2=O)c(=O)n(-c2ccccc2)n1C	none
CN(C(=O)c1ccccc1C(=O)OCC(=O)Nc1ccc(S(N)(=O)=O)cc1)c1ccccc1	HSF1 inh -79
O=C(Nc1cccc(Cl)c1)N1CCCC1	none
CC(C)(C)n1nc(-c2ccc(F)cc2)c2c(N)ncnc21	T cruzi repl 57
O=C(NN=C1CCCCCC1)c1ccc(Cl)s1	none
Cc1cc(C)n(-c2nc(Nc3ccccc3C)nc(-n3nc(C)cc3C)n2)n1	T cruzi repl 70
CC(=O)NC(Cc1cc(C)ccc1C)C(=O)N1CCN(C(=O)c2ccc([N+](=O)[O-])cc2)CC1 (stereo not drawn)	none
COc1cc2c(cc1OC)/C(=C/C(=O)c1ccc(C)cc1)NCC2	HSF1 inh -80
CC(NC(=O)C1c2ccccc2Oc2ccccc21)C1CCCO1 (stereo not drawn)	none
Cc1ccc(S(=O)(=O)N[C@H](C(=O)N2CCC(C(=O)N3CCC[C@H]3C(=O)O)CC2)C(C)C)cc1	none (no result: Calb FLC)
Cc1cc(C(=O)N/N=C/c2cc(Br)cc(Br)c2OC(=O)c2cccc(F)c2)n[nH]1	T cruzi repl 65
COc1ccccc1NC(=O)CSc1nnc(CC(=O)Nc2ccccc2C)n1C	none
COc1ccc(NC(=O)Cn2cnc3sc(C)c(S(=O)(=O)N4CCOCC4)c3c2=O)cc1Cl	none
COc1cccc(CN(C)C(=O)Cc2ccc(OC)c(S(=O)(=O)N3CCOCC3)c2)c1	none
CC(NC(=O)COc1ccccc1F)C1CC2CCC1C2 (stereo not drawn)	none
CC(=O)c1ccc(N2CCN(C(=O)c3ccc(Cn4c(=S)[nH]c5ccc(N6CCOCC6)cc5c4=O)cc3)CC2)cc1	T cruzi repl 70
CCOC(=O)COc1ccc(/C=C2/SC(=Nc3ccccc3)N(Cc3cccnc3)C2=O)cc1OC	HSF-1 act 64
Cc1ccc(NCc2ccc(O)c3ncccc23)cc1C	Calb FLC 65
O=C(COc1ccc(Cl)cc1)Nc1ccc2oc(-c3ccncc3)nc2c1	none
COCc1ccc(CN2CCCC(CCC(=O)NCc3ccc(C)o3)C2)o1 (stereo not drawn)	none
COc1cccc(N2CCN(Cc3nnnn3C3CCCCC3)CC2)c1	HSF1 inh -60.3
O=C1CC(N2C(=O)/C(=C/C=C/c3ccccc3)SC2=S)C(=O)N1c1ccccc1 (stereo not drawn)	HSF-1 act 83
CCC(=O)N1CCN(c2ccc(NC(=O)c3ccc([N+](=O)[O-])o3)cc2Cl)CC1	HSF-1 act 128
CCOC(=O)/C=C/C(=O)N1CCc2ccccc21	HSF-1 act 84
Cc1nn(C)c(C)c1NC(=S)Nc1ccc(S(=O)(=O)Nc2ncccn2)cc1	none
COc1ccc(C(=O)Nc2ccccc2[N+](=O)[O-])cc1S(=O)(=O)N1CCOCC1	HSF-1 act 131
Cc1c(Cl)ccc2c1NC(=O)C21NC(CCC(N)=O)[C@H]2C(=O)N(c3ccc(Cl)cc3)C(=O)[C@H]21 (stereo partly drawn)	HSF-1 act 56.5
O=C(NCCc1ccccc1)c1noc2c1CCc1ccccc1-2	HSF-1 act 52
O=C(N/N=C/C(Br)=C/c1ccccc1)c1cnccn1	HSF-1 act 259
O=C(NC1=NCCS1)c1ccccc1OCc1ccc(F)cc1	none
O=C(COc1ccccc1[N+](=O)[O-])Nc1ccc(NC(=O)c2cc3ccccc3o2)cc1	none
CSCC[C@H](NS(=O)(=O)c1ccc(C)cc1)C(=O)N1CCC(C(=O)N[C@@H](C)C(=O)O)CC1	none
CC1CC(C)CN(c2ncnc3c2cnn3-c2ccc(Cl)cc2)C1 (stereo not drawn)	HSF1 inh -52
COc1ccc(C2c3c(ncn(Cc4ccco4)c3=N)Oc3ccc4ccccc4c32)cc1 (stereo not drawn)	HSF-1 act 69
CCN1/C(=C\c2ccc3cc(C)ccc3[n+]2CC)Sc2cc(C)c(C)cc21	T cruzi repl 64, Calb FLC 104
CCOc1ccccc1NC(=O)CCS(=O)(=O)c1ccc(OC)cc1	none
CC(C)CC(=O)Nc1ccc2nn(-c3ccccc3)nc2c1	HSF-1 act 60
O=C(N/N=C/c1cc2c(cc1Cl)OCO2)c1cccc(Br)c1	none
Cc1ccccc1OCCC(=O)N1CCN(S(=O)(=O)c2ccc(Cl)cc2)CC1	none
COc1ccc(N(C)S(=O)(=O)c2cccc(C(=O)NC3CCCC3)c2)cc1	none
Cc1cccnc1NC(=S)NC(=O)c1oc2ccccc2c1C	none
Cc1cc(Cl)nc2ccc(Cc3ccc4nc(Cl)cc(C)c4c3)cc12	none
O=C(CCNC(=O)c1ccccc1Cl)Nc1cc(S(=O)(=O)N2CCOCC2)ccc1N1CCCC1	none
CN(C)/N=C/C=C1\CCC/C(=C\c2ccc(F)c(F)c2)C1=O	HSF-1 act 116
N=c1c2c(ncn1Cc1ccco1)Oc1ccc3ccccc3c1C2c1ccccc1 (stereo not drawn)	none
Cc1cccc(Nc2nc(Cl)ncc2F)c1C	none
CCOc1ccc(N(CC(=O)Nc2cccc(C)c2)S(C)(=O)=O)cc1	none
COc1ccccc1NS(=O)(=O)c1ccc(N/N=C/c2c(C)nn(-c3ccccc3)c2N2CCCC2)c([N+](=O)[O-])c1	T cruzi repl 66
Cc1ccsc1/C=N/NC(=O)c1ccc([N+](=O)[O-])cc1	none
CCC1(c2ccc(F)cc2)NC(=O)N(CC(=O)Nc2cccc(S(=O)(=O)N3CCCCC3)c2)C1=O (stereo not drawn)	none
O=C(NC(=S)Nc1cccc2cccnc12)c1cccs1	HSF-1 act 156
Cc1ccc2nsnc2c1NC(=O)CCc1ccccc1	none
O=C(NCC(=O)N1CCN(S(=O)(=O)c2cccs2)CC1)c1ccc(Cl)cc1	none

Compound activity (PubChem)
